ChEMBL document CHEMBL4706633, “Design, Synthesis, and Biological Evaluation of a Series of Oxazolone Carboxamides as a Novel Class of Acid Ceramidase Inhibitors” (J Med Chem, 2020)
Converted amounts (≈) assume the structure as drawn. The source made the active and inactive calls. The calls are words filed in the database; no cut-off is given here.

Columns and labels:
[1] = target: T1, Acid ceramidase (Homo sapiens) (UniProt Q13510); experiment: Inhibition of human acid ceramidase at 10 uM using N-lauroyl ceramide incubated for 1 hr by LC/MS analysis relative to control
T1 sequence (whole entry): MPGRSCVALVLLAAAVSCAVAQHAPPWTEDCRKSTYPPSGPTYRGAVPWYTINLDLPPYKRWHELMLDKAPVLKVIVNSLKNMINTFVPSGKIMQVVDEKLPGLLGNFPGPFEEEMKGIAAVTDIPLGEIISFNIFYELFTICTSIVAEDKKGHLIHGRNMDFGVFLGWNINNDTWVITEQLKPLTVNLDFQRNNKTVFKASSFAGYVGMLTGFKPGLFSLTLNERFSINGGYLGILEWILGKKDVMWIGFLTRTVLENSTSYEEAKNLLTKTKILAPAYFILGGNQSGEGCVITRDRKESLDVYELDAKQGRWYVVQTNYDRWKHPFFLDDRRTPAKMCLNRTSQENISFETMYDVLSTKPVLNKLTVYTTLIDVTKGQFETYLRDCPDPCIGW

Acid ceramidase [2] = target: T2, Acid ceramidase (Homo sapiens, UniProt Q13510); experiment: Inhibition of human acid ceramidase using Rbm14-12 fluorogenic substrate incubated for 1 hr by fluorescence assay
T2 sequence (Q13510 whole entry): T1 sequence (whole entry)

Acid ceramidase [3] = target: T2, Acid ceramidase; experiment: Inhibition of human acid ceramidase
[4] = Half life in mouse plasma; type: ADME, cell-free
Procedure, shortened: (§1)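 Kinetic aqueous solubility was measured in PBS, pH 7.4. Metabolic stability was measured as t1/2 in mouse plasma and mouse liver microsomes, with microsomal data also given as % compound remaining at 1 h. Values are means of at least two independent experiments, each in two technical replicates.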

[5] = Kinetic solubility in pH 7.4 PBS buffer at 250 uM incubated for 1 hr by UPLC/MS analysis; type: physicochemical; conditions: read-out: Kinetic_solubility; procedure, shortened: as §1
[6] = Half life in mouse plasma at 2 uM by LC/MS-MS analysis; type: ADME, cell-free; procedure, shortened: as §1
[7] = Stability in mouse plasma at 2 uM after 120 mins by LC/MS-MS analysis; type: ADME, cell-free; conditions: read-out: Stabilty
[8] = Half life in mouse liver microsomes at 4.6 uM in presence of NADPH by LC/MS-MS analysis; type: ADME, Microsome; procedure, shortened: as §1
[9] = Stability in mouse liver microsomes at 4.6 uM in presence of NADPH after 60 mins by LC/MS-MS analysis; type: ADME, Microsome; conditions: read-out: Stabilty; procedure, shortened: as §1
[10] = target: T1, Acid ceramidase (Homo sapiens); experiment: Inhibition of human acid ceramidase at 5 uM using N-lauroyl ceramide incubated for 1 hr by LC/MS analysis relative to control
[11] = target: T1, Acid ceramidase (Homo sapiens); experiment: Inhibition of human acid ceramidase at 1 to 10 uM using N-lauroyl ceramide incubated for 1 hr by LC/MS analysis; conditions: dose 1-10 µM
[12] = Half life in pH 7 0.01M PBS buffer at 2 uM by LC/MS-MS analysis; type: physicochemical
Acid ceramidase [13] = target: T2, Acid ceramidase; experiment: Inhibition of acid ceramidase in human HL-60 cell lysates; type: subcellular
Acid ceramidase [14] = target: T2, Acid ceramidase; experiment: Inhibition of acid ceramidase in human HaCaT cell lysates; type: subcellular
Acid ceramidase [15] = target: T2, Acid ceramidase; experiment: Inhibition of acid ceramidase in human SK-OV-3 cell lysates; type: subcellular
[16] = target: T1, Acid ceramidase (Homo sapiens); experiment: Inhibition of acid ceramidase in human NCI-H460 cells at 25 uM relative to control; type: cell-based
[17] = target: T1, Acid ceramidase (Homo sapiens); experiment: Irreversible covalent inhibition of human acid ceramidase using N-lauroyl ceramide incubated for 1 hr by LC/MS analysis
[18] = target: T1, Acid ceramidase (Homo sapiens); experiment: Inhibition of human acid ceramidase using Rbm14-12 fluorogenic substrate incubated for 1 hr by fluorescence assay

CCC(C)NC(=O)n1cc(-c2ccccc2)oc1=O (racemic)
inhibition [1]: 21%

Cc1oc(=O)n(C(=O)NCCCCc2ccccc2)c1-c1ccccc1
IC50 (Acid ceramidase [2]; read-out: IC50): 42 nM

CCCCCCNC(=O)n1cc(Cl)c(=O)n(C(=O)OCC(C)C)c1=O
IC50 (Acid ceramidase [3]): 12.8 nM

CCCCCCNC(=O)n1nc(C)cc1C(F)(F)F
IC50 (Acid ceramidase [3]): 14 nM
half-life [4]: 9 min

CC(C)CNC(=O)n1cc(-c2ccccc2)oc1=O
solubility kinetic at 1 h, 250 µM [5]: < 1 µM
t1/2 [6]: > 2 h
remaining at 2 h, 2 µM [7]: 70%
t1/2 [8]: 0.833 h
IC50 (Acid ceramidase [2]; read-out: IC50): 1700 nM

O=C(NCCCCc1ccccc1)n1cc(-c2cnc3ccccc3n2)oc1=O
IC50 (Acid ceramidase [2]; read-out: IC50): 37 nM

COc1cc(-c2cn(C(=O)NCCCCc3ccccc3)c(=O)o2)ccc1F
solubility kinetic at 1 h, 250 µM [5]: < 1 µM
t1/2 [6]: > 2 h
remaining at 2 h, 2 µM [7]: 64%
t1/2 [8]: > 1 h
remaining at 1 h, 4.6 µM [9]: 74%
IC50 (Acid ceramidase [2]; read-out: IC50): 80 nM

O=c1[nH]cc(-c2ccccc2)o1
IC50 (Acid ceramidase [2]): Not Active

CCCCCCNC(=O)n1cc(F)c(=O)n(C(=O)OCC(C)C)c1=O
IC50 (Acid ceramidase [3]): 7.7 nM

CCOCCNC(=O)n1cc(-c2ccccc2)oc1=O
solubility kinetic at 1 h, 250 µM [5]: 20 µM (≈ 5.53 µg/mL)
t1/2 [6]: 1.33 h
t1/2 [8]: < 0.083 h
IC50 (Acid ceramidase [2]; read-out: IC50): 2040 nM

O=C(Nc1ccccc1)n1cc(-c2ccccc2)oc1=O
inhibition [10]: 20%

CCCCCCCCCCCCCC(=O)NCC(O)c1ccccc1 (centres undefined)
IC50 (Acid ceramidase [3]): 1290 nM

CN1CCC(c2cn(C(=O)NCCCCc3ccccc3)c(=O)o2)CC1
IC50 (Acid ceramidase [2]; read-out: IC50): 1400 nM

O=C(NCCCCc1ccccc1)n1c(-c2ccc(Cl)cc2)coc1=O
IC50 (Acid ceramidase [2]; read-out: IC50): 5 nM

CN1CCC(c2cc(-c3cn(C(=O)NCCCCc4ccccc4)c(=O)o3)ccc2F)CC1
solubility kinetic at 1 h, 250 µM [5]: 30 µM (≈ 13.5 µg/mL)
t1/2 [6]: > 2 h
remaining at 2 h, 2 µM [7]: 80%
t1/2 [8]: > 1 h
remaining at 1 h, 4.6 µM [9]: 70%
IC50 (Acid ceramidase [2]; read-out: IC50): 341 nM

CN1CCC(c2cccc(-c3cn(C(=O)NCCCCc4ccccc4)c(=O)o3)c2)CC1
solubility kinetic at 1 h, 250 µM [5]: 70 µM (≈ 30.3 µg/mL)
t1/2 [6]: > 2 h
remaining at 2 h, 2 µM [7]: 73%
t1/2 [8]: 0.5 h
IC50 (Acid ceramidase [2]; read-out: IC50): 153 nM

O=C(NCCCCc1ccccc1)N1C[C@H](c2ccccc2)OC1=O
inhibition [11]: inactive

O=C(NCCCCc1ccccc1)n1c(-c2ccccc2)coc1=O
half-life at 2 µM [12]: 0.167 h

O=C(OCCCCc1ccccc1)n1cc(-c2ccccc2)oc1=O
inhibition [11]: inactive

O=C(NCCCCc1ccccc1)n1cc(-c2ccc(Cl)cc2)oc1=O
IC50 (Acid ceramidase [2]; read-out: IC50): 83 nM

O=C(NCCCCc1ccccc1)n1cc(-c2ccc(F)cc2)oc1=O
solubility kinetic at 1 h, 250 µM [5]: < 1 µM
t1/2 [6]: 1.5 h
t1/2 [8]: 1 h
IC50 (Acid ceramidase [2]; read-out: IC50): 185 nM

CCCCCCCCCCCCCC(=O)N[C@H](C)[C@@H](O)c1ccccc1
IC50 (Acid ceramidase [13]): > 500000 nM
IC50 (Acid ceramidase [14]): 500000 nM

O=C(NCCCCc1ccccc1)n1cc(-c2ccccn2)oc1=O
solubility kinetic at 1 h, 250 µM [5]: < 1 µM
t1/2 [6]: 0.667 h
t1/2 [8]: 0.167 h
IC50 (Acid ceramidase [2]; read-out: IC50): 25 nM

O=C(NCCCCc1ccccc1)n1cc(-c2cscn2)oc1=O
IC50 (Acid ceramidase [2]; read-out: IC50): 44 nM

COc1ccccc1-c1cn(C(=O)NCCCCc2ccccc2)c(=O)o1
IC50 (Acid ceramidase [2]; read-out: IC50): 177 nM

COc1ccc(/C=C/C(=O)c2c(-c3ccccc3)c3ccccc3[nH]c2=O)cc1
IC50 (Acid ceramidase [3]): 28000 nM
IC50 (Acid ceramidase [15]): 28000 nM
inhibition [16]: 44%

CCCCCNC(=O)n1cc(-c2ccccc2)oc1=O
solubility kinetic at 1 h, 250 µM [5]: < 1 µM
t1/2 [6]: > 2 h
remaining at 2 h, 2 µM [7]: 60%
t1/2 [8]: < 0.083 h
IC50 (Acid ceramidase [2]; read-out: IC50): 39 nM

CC(C)CNC(=O)n1cc(-c2ccc(F)c(C3CCN(C)CC3)c2)oc1=O
inhibition [1]: 26%

O=C(NCCCCc1ccccc1)n1cc(-c2ccncc2)oc1=O
solubility kinetic at 1 h, 250 µM [5]: < 1 µM
t1/2 [6]: 0.5 h
t1/2 [8]: > 1 h
remaining at 1 h, 4.6 µM [9]: 75%
IC50 (Acid ceramidase [2]; read-out: IC50): 18 nM

COCCCNC(=O)n1cc(-c2ccccc2)oc1=O
inhibition [1]: 53%

N=C(N)Nc1ccc(CC(=O)Oc2ccc(-c3ccccc3)cc2)cc1
IC50 (Acid ceramidase [3]): 52000 nM

Cc1c(-c2ccccc2)oc(=O)n1C(=O)NCCCCc1ccccc1
IC50 (Acid ceramidase [2]; read-out: IC50): 69 nM

CC(C)CNC(=O)n1cc(-c2ccc(F)cc2C2CCN(C)CC2)oc1=O
inhibition [1]: 38%

O=C(NCCCCc1ccccc1)N1C[C@@H](c2ccccc2)OC1=O
inhibition [11]: inactive

O=C(NCCCCc1ccccc1)n1cc(-c2ccccc2)oc1=O
half-life at 2 µM [12]: > 12 h
inhibition [17]: Dose-dependent effect
solubility kinetic at 1 h, 250 µM [5]: < 1 µM
t1/2 [6]: < 0.083 h
t1/2 [8]: 0.667 h
IC50 (Acid ceramidase [2]; read-out: IC50): 90 nM

O=C(NCCCCc1ccccc1)n1cc(-c2cccnc2)oc1=O
solubility kinetic at 1 h, 250 µM [5]: < 1 µM
t1/2 [6]: 1 h
t1/2 [8]: > 1 h
remaining at 1 h, 4.6 µM [9]: 55%
IC50 (Acid ceramidase [2]; read-out: IC50): 70 nM

CN1CCC(c2cc(F)ccc2-c2cn(C(=O)NCCCCc3ccccc3)c(=O)o2)CC1
solubility kinetic at 1 h, 250 µM [5]: 60 µM (≈ 27.1 µg/mL)
t1/2 [6]: > 2 h
remaining at 2 h, 2 µM [7]: 54%
t1/2 [8]: > 1 h
remaining at 1 h, 4.6 µM [9]: 51%
IC50 (Acid ceramidase [2]; read-out: IC50): 337 nM

CN1CCC(c2cc(F)ccc2-c2c[nH]c(=O)o2)CC1
inhibition [18]: inactive

O=C(CCCCCc1ccccc1)n1cc(-c2ccccc2)oc1=O
inhibition [11]: inactive

Cn1nc(-c2cn(C(=O)NCCCCc3ccccc3)c(=O)o2)c2ccccc21
IC50 (Acid ceramidase [2]; read-out: IC50): 92 nM

CCCCCNC(=O)n1cc(-c2ccc(F)c(C3CCN(C)CC3)c2)oc1=O
IC50 (Acid ceramidase [2]; read-out: IC50): 1920 nM

CN(CCCCc1ccccc1)C(=O)n1cc(-c2ccccc2)oc1=O
inhibition [11]: inactive

COc1cccc(-c2cn(C(=O)NCCCCc3ccccc3)c(=O)o2)c1
solubility kinetic at 1 h, 250 µM [5]: < 1 µM
t1/2 [6]: > 2 h
remaining at 2 h, 2 µM [7]: 64%
t1/2 [8]: 0.5 h
IC50 (Acid ceramidase [2]; read-out: IC50): 341 nM

CCCCCNC(=O)n1c(-c2ccccc2)coc1=O
IC50 (Acid ceramidase [2]; read-out: IC50): 25 nM

O=C(NCCCCc1ccccc1)n1cc(-c2cnccn2)oc1=O
solubility kinetic at 1 h, 250 µM [5]: < 1 µM
t1/2 [6]: 0.667 h
t1/2 [8]: 1 h
IC50 (Acid ceramidase [2]; read-out: IC50): 32 nM

COc1ccc(-c2cn(C(=O)NCCCCc3ccccc3)c(=O)o2)cc1
IC50 (Acid ceramidase [2]; read-out: IC50): 400 nM

CCCCCCCCCCCCCCC[C@@H](O)[C@H](CO)NC(=O)CBr
IC50 (Acid ceramidase [3]): 52 nM

CCCCCCCC/C=C\CCCCCCCC(=O)NCCO [OLEOYLETHANOLAMIDE]
IC50 (Acid ceramidase [3]): 500000 nM

O=C(NCCCCc1ccccc1)n1cc(-c2nccs2)oc1=O
IC50 (Acid ceramidase [2]; read-out: IC50): 59 nM
